One experiment deals with T1, full-length SIRT7 (Homo sapiens, UniProt Q9NRC8).
T1 sequence (Q9NRC8 1-400): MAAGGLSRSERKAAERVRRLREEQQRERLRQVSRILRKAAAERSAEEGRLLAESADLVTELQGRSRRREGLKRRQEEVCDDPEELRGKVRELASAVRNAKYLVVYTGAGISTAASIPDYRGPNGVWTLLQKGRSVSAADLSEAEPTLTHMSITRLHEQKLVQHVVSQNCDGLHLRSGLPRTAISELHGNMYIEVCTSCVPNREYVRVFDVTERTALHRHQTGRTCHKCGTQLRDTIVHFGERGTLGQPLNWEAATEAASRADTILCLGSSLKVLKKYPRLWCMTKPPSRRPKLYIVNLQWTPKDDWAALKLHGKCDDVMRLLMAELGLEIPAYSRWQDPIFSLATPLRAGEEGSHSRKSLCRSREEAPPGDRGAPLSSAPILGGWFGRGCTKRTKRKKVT
Briefly: Selectivity FDL deacetylation assay. It is filed as biochemical.

In a further experiment the target is T2, SIRT2 (Homo sapiens, UniProt Q8IXJ6).
T2 sequence (Q8IXJ6 1-389): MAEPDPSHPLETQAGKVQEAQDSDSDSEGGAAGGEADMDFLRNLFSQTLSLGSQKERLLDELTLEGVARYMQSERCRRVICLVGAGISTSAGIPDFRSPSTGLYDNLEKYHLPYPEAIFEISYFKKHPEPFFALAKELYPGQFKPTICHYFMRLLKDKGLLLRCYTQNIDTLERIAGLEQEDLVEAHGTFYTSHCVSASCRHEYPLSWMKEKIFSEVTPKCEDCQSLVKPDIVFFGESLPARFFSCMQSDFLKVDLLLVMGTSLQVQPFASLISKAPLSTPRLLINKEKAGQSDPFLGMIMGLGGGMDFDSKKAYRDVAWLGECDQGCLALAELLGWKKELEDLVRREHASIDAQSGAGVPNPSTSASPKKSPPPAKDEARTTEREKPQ
Briefly: HDACs selectivity assay. It counts as biochemical.

In the next experiment the target is T3, SIRT1 (Homo sapiens, UniProt Q96EB6).
T3 sequence (Q96EB6 1-747): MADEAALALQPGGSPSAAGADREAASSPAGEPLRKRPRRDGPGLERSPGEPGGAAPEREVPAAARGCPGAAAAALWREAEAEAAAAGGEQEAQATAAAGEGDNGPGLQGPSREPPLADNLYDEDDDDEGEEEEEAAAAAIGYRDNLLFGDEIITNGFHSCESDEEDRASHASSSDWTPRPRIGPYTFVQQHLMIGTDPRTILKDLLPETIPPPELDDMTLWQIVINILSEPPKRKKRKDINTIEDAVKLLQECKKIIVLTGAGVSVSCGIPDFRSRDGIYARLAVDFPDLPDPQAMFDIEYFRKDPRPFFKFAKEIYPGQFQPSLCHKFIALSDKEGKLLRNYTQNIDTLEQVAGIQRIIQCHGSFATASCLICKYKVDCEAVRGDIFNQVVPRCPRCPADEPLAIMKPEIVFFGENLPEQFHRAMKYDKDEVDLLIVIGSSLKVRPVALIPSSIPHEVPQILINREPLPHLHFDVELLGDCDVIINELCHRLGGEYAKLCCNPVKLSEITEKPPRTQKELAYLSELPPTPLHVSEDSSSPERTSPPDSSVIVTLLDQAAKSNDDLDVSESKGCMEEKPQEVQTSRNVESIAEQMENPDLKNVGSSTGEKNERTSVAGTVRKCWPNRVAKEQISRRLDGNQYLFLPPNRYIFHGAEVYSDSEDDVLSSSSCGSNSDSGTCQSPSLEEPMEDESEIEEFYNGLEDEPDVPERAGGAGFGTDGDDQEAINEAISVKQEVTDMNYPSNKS
Briefly: HDACs selectivity assay. It is filed as biochemical. The gist of the method:
(§1)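 Enzyme selectivity panel was run by an outside contract lab to its standard assay protocols. IC50 values came from dose–response fitting of the data points. Each experiment was done independently at least three times.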

For the next experiment, the target named is HDAC2 (Homo sapiens, UniProt Q92769). Briefly: HDACs selectivity assay. It counts as biochemical. In outline:
as §1

In the next experiment the target is SIRT6 (Homo sapiens, UniProt Q8N6T7). Briefly: Competition assay between SIRT6 substrates and JYQ-42. It counts as biochemical. Conditions: FDL competition assay.
Sequence of SIRT6 (Q8N6T7 whole entry): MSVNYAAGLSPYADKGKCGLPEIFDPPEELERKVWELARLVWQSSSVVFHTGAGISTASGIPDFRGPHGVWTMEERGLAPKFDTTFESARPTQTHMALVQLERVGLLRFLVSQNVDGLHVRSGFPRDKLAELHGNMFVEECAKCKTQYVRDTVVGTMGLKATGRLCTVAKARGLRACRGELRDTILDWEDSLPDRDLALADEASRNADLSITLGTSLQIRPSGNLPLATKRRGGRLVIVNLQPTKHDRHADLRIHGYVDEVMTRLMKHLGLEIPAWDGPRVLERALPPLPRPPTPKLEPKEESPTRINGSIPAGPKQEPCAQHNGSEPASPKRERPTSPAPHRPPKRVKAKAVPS
The next experiment has as its system BXPC-3 cells. Briefly: Western blot of SIRT6 substrates H3K9Ac, H3K18Ac, H3K56Ac. It counts as cell-based. Conditions: BXPC-3, indicated doses of JYQ-42 for 24 h. In outline: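 BXPC-3 cells were grown in RPMI1640 and MiaPaCa-2 cells in DMEM, each with 10% FBS and penicillin/streptomycin, at 37 °C under 5% CO2. Both lines were STR-verified. Cells took test compound at 0, 10, 20 or 40 μmol/L for 24 or 48 h and were lysed in 1× SDS loading buffer. Proteins were separated on 12% SDS-PAGE and transferred to PVDF. Blocking used Tris-NaCl pH 7.5 with Tween-20 and 5% milk. Detection was chemiluminescent (HRP), with β-actin as loading control.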

Another experiment addresses HDAC5 (Homo sapiens, UniProt Q9UQL6). Kind of experiment: HDACs selectivity assay. It counts as biochemical. The gist of the method:
as §1

In general, IC50 refers to the concentration at which inhibition is half-maximal. The low end stands for higher potency, the high end for lower potency.

Where only a bound is given, the exact number is not on record here.

Sequence of HDAC5 (Q9UQL6 whole entry): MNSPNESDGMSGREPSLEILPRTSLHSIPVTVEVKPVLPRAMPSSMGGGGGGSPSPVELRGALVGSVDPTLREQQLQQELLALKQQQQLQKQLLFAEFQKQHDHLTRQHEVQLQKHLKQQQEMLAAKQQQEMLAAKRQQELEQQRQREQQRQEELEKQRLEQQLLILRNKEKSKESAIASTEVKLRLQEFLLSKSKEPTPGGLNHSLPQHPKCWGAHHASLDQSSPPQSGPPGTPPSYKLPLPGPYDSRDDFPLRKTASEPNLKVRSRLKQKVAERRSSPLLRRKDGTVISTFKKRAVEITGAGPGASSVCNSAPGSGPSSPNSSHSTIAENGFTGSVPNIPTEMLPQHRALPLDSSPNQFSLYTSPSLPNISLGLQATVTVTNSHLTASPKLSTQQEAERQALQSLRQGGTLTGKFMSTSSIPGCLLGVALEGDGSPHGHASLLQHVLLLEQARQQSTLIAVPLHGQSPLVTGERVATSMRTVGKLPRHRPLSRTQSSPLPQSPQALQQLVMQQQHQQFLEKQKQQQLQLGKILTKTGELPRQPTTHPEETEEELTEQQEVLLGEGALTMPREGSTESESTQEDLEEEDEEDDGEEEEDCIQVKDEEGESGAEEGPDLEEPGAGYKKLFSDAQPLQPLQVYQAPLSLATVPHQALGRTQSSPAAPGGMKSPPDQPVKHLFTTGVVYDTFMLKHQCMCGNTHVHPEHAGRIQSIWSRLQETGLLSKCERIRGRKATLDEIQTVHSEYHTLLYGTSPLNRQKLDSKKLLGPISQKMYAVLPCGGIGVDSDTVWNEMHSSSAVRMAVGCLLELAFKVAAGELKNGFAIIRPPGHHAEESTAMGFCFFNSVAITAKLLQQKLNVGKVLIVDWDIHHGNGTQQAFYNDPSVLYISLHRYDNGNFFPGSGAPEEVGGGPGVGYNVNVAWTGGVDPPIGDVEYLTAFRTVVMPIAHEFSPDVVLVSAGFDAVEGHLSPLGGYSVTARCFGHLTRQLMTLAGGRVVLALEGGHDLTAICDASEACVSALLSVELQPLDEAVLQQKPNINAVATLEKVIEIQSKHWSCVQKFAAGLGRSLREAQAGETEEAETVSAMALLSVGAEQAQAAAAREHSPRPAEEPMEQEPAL
Sequence of HDAC2 (Q92769 whole entry): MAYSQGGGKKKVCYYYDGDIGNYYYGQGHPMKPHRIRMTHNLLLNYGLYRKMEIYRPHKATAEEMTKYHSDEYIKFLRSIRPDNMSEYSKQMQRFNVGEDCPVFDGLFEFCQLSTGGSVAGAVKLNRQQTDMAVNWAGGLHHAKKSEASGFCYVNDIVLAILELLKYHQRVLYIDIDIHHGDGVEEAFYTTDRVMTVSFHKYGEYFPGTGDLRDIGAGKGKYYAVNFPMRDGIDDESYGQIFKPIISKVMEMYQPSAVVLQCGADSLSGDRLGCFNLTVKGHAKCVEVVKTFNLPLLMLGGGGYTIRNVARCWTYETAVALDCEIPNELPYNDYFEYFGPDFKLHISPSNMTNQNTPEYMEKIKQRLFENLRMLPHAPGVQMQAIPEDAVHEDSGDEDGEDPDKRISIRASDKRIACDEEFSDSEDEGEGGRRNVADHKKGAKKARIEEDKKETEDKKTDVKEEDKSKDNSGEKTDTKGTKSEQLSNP

Turning to `Nc1nonc1-n1cc(C(=O)N/N=C/c2cc(Cl)cc(C(F)(F)F)c2)nn1` [JYQ-42], the concentration for half-maximal inhibition (IC50) on full-length SIRT7 was over 100 µM; at SIRT2, 87.2 ± 1.1 µM; on SIRT1, over 100 µM; against HDAC2, over 100 µM; against HDAC5, over 100 µM. Besides, at SIRT2 (50 μmol/L), the “inhibition ratio at 50 μmol/L (SIRT2)” value was found to be 38.6%. For the same compound, the “SIRT2 IC50 relative to that of SIRT6” value at SIRT2 (IC50 SIRT2 / IC50 SIRT6) is on record as “approximately 37 fold”. Besides, the Effect entry on SIRT2 (SIRT2) is recorded as “Inhibition”. Moreover, on SIRT6, the “effect of increasing NAD^+ or Ac-RHKK-Ac-AMC on the inhibition” value is on record as “did not interfere with the inhibition”. For the same compound, in the experiment with BXPC-3 cells, the “levels of H3K9Ac, H3K18Ac and H3K56Ac” value was “increased the levels of H3K9Ac, H3K18Ac and H3K56Ac in a dose-dependent manner”.

For the origin of these results see article PMC8897208 (Acta Pharmaceutica Sinica. B, 2021).
